Measurements: ChEMBL document CHEMBL1131139, “Synthesis and antibacterial activity of ketolides (6-O-methyl-3-oxoerythromycin derivatives): a new class of antibacterials highly potent against macrolide-resistant and -susceptible respiratory pathogens” (1998)
In brackets after ≈: the same amount, converted by molar mass.

Legend:
Format in all cases: functional
Staphylococcus aureus [1] = assay: In vitro inhibitory activity against Staphylococcus aureus (EryRi 011GO25i)
Method in brief: (§1)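 Two-fold agar dilution on Mueller-Hinton agar (pH 7.4). Inoculum from overnight plate cultures suspended in Mueller-Hinton broth, adjusted to 10^9 CFU/mL, diluted 1:200 and spotted by multipoint inoculator at about 10^4 CFU/spot. Plates incubated 37 °C for 20 h. MIC taken as lowest concentration with no visible growth.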

Streptococcus pneumoniae [2] = assay: In vitro inhibitory activity against Streptococcus pneumoniae (032UC1); method in brief: as §1
Streptococcus pneumoniae [3] = assay: In vitro inhibitory activity against Streptococcus pneumoniae (EryRc 030SJ1); method in brief: as §1
Haemophilus influenzae [4] = assay: In vitro inhibitory activity against Haemophilus influenzae (351HT3); method in brief: as §1
Streptococcus pyogenes = assay: In vitro inhibitory activity against Streptococcus pyogenes (02A1UC1); method in brief: as §1
Streptococcus pneumoniae [5] = assay: In vitro inhibitory activity against Streptococcus pneumoniae (EryRi 030SJ5i); method in brief: as §1
[6] = test system: Staphylococcus epidermidis; assay: In vitro inhibitory activity against Staphylococcus epidermidis (EryRi 012GO11i); method in brief: as §1
Haemophilus influenzae [7] = assay: In vitro inhibitory activity against Haemophilus influenzae (351CB12); method in brief: as §1
Staphylococcus aureus [8] = assay: In vitro inhibitory activity against Staphylococcus aureus (011UC4); method in brief: as §1
Staphylococcus aureus [9] = assay: In vitro inhibitory activity against Staphylococcus aureus (EryRc 011CB20); method in brief: as §1
Escherichia coli = assay: In vitro inhibitory activity against Escherichia coli (250 UC5); method in brief: as §1

Structure (SMILES) | MIC (Staphylococcus aureus [1]) [µg/mL] | MIC (Streptococcus pneumoniae [2]) [µg/mL] | MIC (Streptococcus pneumoniae [3]) [µg/mL] | MIC (Haemophilus influenzae [4]) [µg/mL] | MIC (Streptococcus pyogenes) [µg/mL] | MIC (Streptococcus pneumoniae [5]) [µg/mL] | MIC [6] [µg/mL] | MIC (Haemophilus influenzae [7]) [µg/mL] | MIC (Staphylococcus aureus [8]) [µg/mL] | MIC (Staphylococcus aureus [9]) [µg/mL] | MIC (Escherichia coli) [µg/mL]
CC[C@H]1OC(=O)[C@H](C)C(=O)[C@H](C)[C@@H](O[C@@H]2O[C@H](C)C[C@H](N(C)C)[C@H]2O)[C@](C)(OC)C[C@@H](C)/C(=N\OCCN2CCCC2)[C@H](C)[C@@H](O)[C@]1(C)O | 2.5 (≈ 3.57 µM) | 20 (≈ 28.6 µM) | 20 (≈ 28.6 µM) | 40 (≈ 57.1 µM) | 0.15 (≈ 0.214 µM) | 40 (≈ 57.1 µM) | 0.6 (≈ 0.857 µM) | 20 (≈ 28.6 µM) | 0.6 (≈ 0.857 µM) | 40 (≈ 57.1 µM) | 40 (≈ 57.1 µM)
CC[C@H]1OC(=O)[C@H](C)C(=O)[C@H](C)[C@@H](O[C@@H]2O[C@H](C)C[C@H](N(C)C)[C@H]2O)[C@](C)(OC)C[C@@H](C)C(=O)[C@H](C)[C@H]2N(CCCNc3ccccc3)C(=O)O[C@]12C | 0.6 (≈ 0.804 µM) | 0.02 (≈ 0.0268 µM) | 40 (≈ 53.6 µM) | 2.5 (≈ 3.35 µM) | 0.04 (≈ 0.0536 µM) | 0.6 (≈ 0.804 µM) | 0.3 (≈ 0.402 µM) | 1.2 (≈ 1.61 µM) | 0.08 (≈ 0.107 µM) | 40 (≈ 53.6 µM) | 40 (≈ 53.6 µM)
CC[C@H]1OC(=O)[C@H](C)C(=O)[C@H](C)[C@@H](O[C@@H]2O[C@H](C)C[C@H](N(C)C)[C@H]2O)[C@](C)(OC)C[C@@H](C)/C(=N\O)[C@H](C)[C@@H](O)[C@]1(C)O | 1.2 (≈ 1.99 µM) | 0.08 (≈ 0.133 µM) | 40 (≈ 66.4 µM) | 20 (≈ 33.2 µM) | 0.15 (≈ 0.249 µM) | 40 (≈ 66.4 µM) | 0.6 (≈ 0.995 µM) | 1.2 (≈ 1.99 µM) | 0.3 (≈ 0.498 µM) | 40 (≈ 66.4 µM) | 40 (≈ 66.4 µM)
CC[C@H]1OC(=O)[C@H](C)C(=O)[C@H](C)[C@@H](O[C@@H]2O[C@H](C)C[C@H](N(C)C)[C@H]2O)[C@](C)(OC)C[C@@H](C)/C(=N\O[C@@H]2CCCN(Cc3ccc(-c4ccccc4)cc3)C2)[C@H](C)[C@@H](O)[C@]1(C)O | 0.3 (≈ 0.352 µM) | 0.3 (≈ 0.352 µM) | 5 (≈ 5.87 µM) | 40 (≈ 46.9 µM) | 0.04 (≈ 0.0469 µM) | 0.3 (≈ 0.352 µM) | 0.6 (≈ 0.704 µM) | 10 (≈ 11.7 µM) | 0.6 (≈ 0.704 µM) | 20 (≈ 23.5 µM) | 40 (≈ 46.9 µM)
CCCN1C(=O)O[C@]2(C)[C@@H](CC)OC(=O)[C@H](C)C(=O)[C@H](C)[C@@H](O[C@@H]3O[C@H](C)C[C@H](N(C)C)[C@H]3O)[C@](C)(OC)C[C@@H](C)C(=O)[C@H](C)[C@@H]12 | 5 (≈ 7.64 µM) | 0.04 (≈ 0.0611 µM) | 40 (≈ 61.1 µM) | 40 (≈ 61.1 µM) | 0.15 (≈ 0.229 µM) | 40 (≈ 61.1 µM) | 40 (≈ 61.1 µM) | 40 (≈ 61.1 µM) | 1.2 (≈ 1.83 µM) | 40 (≈ 61.1 µM) | 40 (≈ 61.1 µM)
CC[C@H]1OC(=O)[C@H](C)C(=O)[C@H](C)[C@@H](O[C@@H]2O[C@H](C)C[C@H](N(C)C)[C@H]2O)[C@](C)(OC)C[C@@H](C)/C(=N\OCCNCCN2CCCC2)[C@H](C)[C@@H](O)[C@]1(C)O | 1.2 (≈ 1.62 µM) | 10 (≈ 13.5 µM) | 0.6 (≈ 0.808 µM) | 20 (≈ 26.9 µM) | 0.04 (≈ 0.0538 µM) | 1.2 (≈ 1.62 µM) | 0.6 (≈ 0.808 µM) | 10 (≈ 13.5 µM) | 0.3 (≈ 0.404 µM) | 40 (≈ 53.8 µM) | 40 (≈ 53.8 µM)
CC[C@H]1OC(=O)[C@H](C)C(=O)[C@H](C)[C@@H](O[C@@H]2O[C@H](C)C[C@H](N(C)C)[C@H]2O)[C@](C)(OC)C[C@@H](C)C(=O)[C@H](C)[C@H]2N(CCCCc3cccc(Cl)c3)C(=O)O[C@]12C | 0.6 (≈ 0.77 µM) | 0.02 (≈ 0.0257 µM) | 2.5 (≈ 3.21 µM) | 1.2 (≈ 1.54 µM) | 0.02 (≈ 0.0257 µM) | 0.08 (≈ 0.103 µM) | 0.15 (≈ 0.192 µM) | 1.2 (≈ 1.54 µM) | 0.04 (≈ 0.0513 µM) | 10 (≈ 12.8 µM) | 40 (≈ 51.3 µM)

Now from value to compound:

MIC (Staphylococcus aureus [1]) [µg/mL] | MIC (Streptococcus pneumoniae [2]) [µg/mL] | MIC (Streptococcus pneumoniae [3]) [µg/mL] | MIC (Haemophilus influenzae [4]) [µg/mL] | MIC (Streptococcus pyogenes) [µg/mL] | MIC (Streptococcus pneumoniae [5]) [µg/mL] | MIC [6] [µg/mL] | MIC (Haemophilus influenzae [7]) [µg/mL] | MIC (Staphylococcus aureus [8]) [µg/mL] | MIC (Staphylococcus aureus [9]) [µg/mL] | MIC (Escherichia coli) [µg/mL] | Structure (SMILES)
2.5 (≈ 3.62 µM) | 0.15 (≈ 0.217 µM) | 40 (≈ 57.9 µM) | 40 (≈ 57.9 µM) | 0.15 (≈ 0.217 µM) | 10 (≈ 14.5 µM) | 1.2 (≈ 1.74 µM) | 40 (≈ 57.9 µM) | 1.2 (≈ 1.74 µM) | 40 (≈ 57.9 µM) | 40 (≈ 57.9 µM) | CC[C@H]1OC(=O)[C@H](C)C(=O)[C@H](C)[C@@H](O[C@@H]2O[C@H](C)C[C@H](N(C)C)[C@H]2O)[C@](C)(OC)C[C@@H](C)/C(=N/OCOCCOC)[C@H](C)[C@@H](O)[C@]1(C)O
0.6 (≈ 0.726 µM) | 0.08 (≈ 0.0968 µM) | 1.2 (≈ 1.45 µM) | 20 (≈ 24.2 µM) | 0.08 (≈ 0.0968 µM) | 0.3 (≈ 0.363 µM) | 0.6 (≈ 0.726 µM) | 5 (≈ 6.05 µM) | 0.6 (≈ 0.726 µM) | 10 (≈ 12.1 µM) | 40 (≈ 48.4 µM) | CCCCCCCCCCN1CCCC(O/N=C2\[C@H](C)C[C@@](C)(OC)[C@H](O[C@@H]3O[C@H](C)C[C@H](N(C)C)[C@H]3O)[C@@H](C)C(=O)[C@@H](C)C(=O)O[C@H](CC)[C@@](C)(O)[C@H](O)[C@H]2C)C1 (stereo not given in full)
0.15 (≈ 0.201 µM) | 0.02 (≈ 0.0268 µM) | 0.15 (≈ 0.201 µM) | 1.2 (≈ 1.61 µM) | 0.02 (≈ 0.0268 µM) | 0.3 (≈ 0.403 µM) | 0.04 (≈ 0.0537 µM) | 2.5 (≈ 3.36 µM) | 0.08 (≈ 0.107 µM) | 40 (≈ 53.7 µM) | 40 (≈ 53.7 µM) | CC[C@H]1OC(=O)[C@H](C)C(=O)[C@H](C)[C@@H](O[C@@H]2O[C@H](C)C[C@H](N(C)C)[C@H]2O)[C@](C)(OC)C[C@@H](C)C(=O)[C@H](C)[C@H]2N(CCCCc3ccccc3)C(=O)O[C@]12C
